IC50, inhibition and Activity data for 14 compounds are collected here from ChEMBL document CHEMBL5226322, “Harnessing the Role of HDAC6 in Idiopathic Pulmonary Fibrosis: Design, Synthesis, Structural Analysis, and Biological Evaluation of Potent Inhibitors” (J Med Chem, 2021).

In data set [1] the target is T1, Histone deacetylase 1 (Homo sapiens, UniProt Q13547). The experiment in a line: Inhibition of human recombinant HDAC1 using ZMAL (Z-(Ac)Lys-AMC) as fluorogenic substrate incubated for 120 mins by microplate reader assay.
T1 sequence (Q13547 whole entry): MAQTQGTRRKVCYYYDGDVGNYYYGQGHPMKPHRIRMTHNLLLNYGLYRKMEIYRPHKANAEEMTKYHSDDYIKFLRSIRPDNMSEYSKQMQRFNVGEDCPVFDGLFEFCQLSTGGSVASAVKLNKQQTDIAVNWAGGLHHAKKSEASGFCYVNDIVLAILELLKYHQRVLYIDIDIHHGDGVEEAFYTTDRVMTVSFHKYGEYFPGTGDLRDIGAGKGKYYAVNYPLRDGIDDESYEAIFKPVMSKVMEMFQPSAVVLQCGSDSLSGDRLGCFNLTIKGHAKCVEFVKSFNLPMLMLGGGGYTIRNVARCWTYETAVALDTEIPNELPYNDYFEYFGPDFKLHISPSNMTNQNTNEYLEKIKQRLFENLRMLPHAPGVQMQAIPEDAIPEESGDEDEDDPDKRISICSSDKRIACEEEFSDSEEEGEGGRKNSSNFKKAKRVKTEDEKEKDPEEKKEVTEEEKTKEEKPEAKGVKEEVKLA
Data set [2] deals with T2, Protein deacetylase HDAC6 (Homo sapiens, UniProt Q9UBN7).
T2 sequence (Q9UBN7 whole entry): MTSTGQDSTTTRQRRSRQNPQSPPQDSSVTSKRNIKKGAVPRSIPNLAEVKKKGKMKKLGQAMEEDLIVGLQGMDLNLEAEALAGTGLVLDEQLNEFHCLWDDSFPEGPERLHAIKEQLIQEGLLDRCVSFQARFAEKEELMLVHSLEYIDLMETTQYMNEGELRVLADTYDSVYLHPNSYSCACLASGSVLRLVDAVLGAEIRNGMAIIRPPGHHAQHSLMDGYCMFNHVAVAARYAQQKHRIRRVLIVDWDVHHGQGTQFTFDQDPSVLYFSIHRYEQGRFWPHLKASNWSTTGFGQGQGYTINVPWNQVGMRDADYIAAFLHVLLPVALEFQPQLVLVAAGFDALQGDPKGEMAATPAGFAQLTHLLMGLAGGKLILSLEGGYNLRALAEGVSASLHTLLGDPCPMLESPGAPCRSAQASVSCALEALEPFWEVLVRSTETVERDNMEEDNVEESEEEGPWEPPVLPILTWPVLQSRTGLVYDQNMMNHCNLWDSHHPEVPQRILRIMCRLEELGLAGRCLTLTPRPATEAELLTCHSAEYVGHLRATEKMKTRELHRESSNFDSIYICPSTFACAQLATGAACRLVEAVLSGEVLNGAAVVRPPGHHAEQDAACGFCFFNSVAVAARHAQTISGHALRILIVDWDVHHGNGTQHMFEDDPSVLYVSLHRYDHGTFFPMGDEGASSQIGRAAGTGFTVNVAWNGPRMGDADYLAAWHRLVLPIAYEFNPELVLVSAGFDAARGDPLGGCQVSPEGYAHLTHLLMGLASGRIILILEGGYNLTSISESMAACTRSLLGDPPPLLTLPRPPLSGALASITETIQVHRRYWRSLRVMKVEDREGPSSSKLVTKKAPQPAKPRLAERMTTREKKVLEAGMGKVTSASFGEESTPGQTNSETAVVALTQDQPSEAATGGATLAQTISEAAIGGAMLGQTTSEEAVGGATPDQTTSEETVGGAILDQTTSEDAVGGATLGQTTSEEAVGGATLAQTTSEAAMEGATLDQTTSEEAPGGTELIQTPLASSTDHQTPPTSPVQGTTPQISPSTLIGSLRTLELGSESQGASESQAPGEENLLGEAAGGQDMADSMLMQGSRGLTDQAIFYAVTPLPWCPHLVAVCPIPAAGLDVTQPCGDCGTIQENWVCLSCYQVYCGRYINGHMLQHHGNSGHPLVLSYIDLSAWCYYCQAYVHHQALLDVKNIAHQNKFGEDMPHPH
Put plainly: Inhibition of human recombinant HDAC6 using ZMAL (Z-(Ac)Lys-AMC) as fluorogenic substrate incubated for 120 mins by microplate reader assay.

Data set [3] addresses T3, Protein deacetylase HDAC6 (Homo sapiens) (UniProt Q9UBN7).
T3 sequence (whole entry): T2 sequence (Q9UBN7 whole entry)
The experiment in a line: Inhibition of HDAC6 in human U87 cells assessed as increase in acetylation of alpha-tubulin at 5 uM incubated for 30 hrs by western blot analysis. Type of data set: cell-based. In outline: (§1)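 Whole lysates (35 μg) and acid-extracted histones (2 μg) run on SDS-PAGE and blotted for acetylated tubulin or acetyl-histone H3; GAPDH or H4 as loading controls.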
Background: Immunoblotting shows a protein as a band on a membrane.

The test system of data set [4] is Airway basal cell. The experiment in a line: Inhibition of spheroid count in IPF patient derived human Airway basal cell assessed as reduction in sphere count at 20 to 50 nM incubated for 14 days by Bright-field microscopy analysis. It counts as functional, cell-based. The conditions noted are these: dose 20-50 nM, time 14.0 day. A digest of the protocol:
(§2)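 Airway basal cells from bronchial brushings of IPF patients, 10⁴ cells in Matrigel on transwell inserts with 1:1 BEGM/DMEM. Treated 14 days (1–50 nM per methods; 0.1–50 nM per legend), medium changed every 7 days.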

Data set [5] has as its target T3, Protein deacetylase HDAC6 (Homo sapiens). Put plainly: Inhibition of HDAC6 in human NB-4 cells assessed as increase in acetylation of alpha-tubulin at 5 uM incubated for 30 hrs by western blot analysis. Type of data set: cell-based. A digest of the protocol:
as §1

For data set [6] the target is unchanged. Put plainly: Inhibition of HDAC6 in human U2OS cells assessed as increase in acetylation of alpha-tubulin at 5 uM incubated for 30 hrs by western blot analysis. It counts as cell-based. In outline: as §1
The species named for data set [7] is Homo sapiens. The experiment in a line: Inhibition of broncho-sphere formation in IPF patient derived human lung organoid assessed as inhibition of 3D organoid formation at 0.1 to 50 nM incubated for 14 days by Bright-field microscopy analysis. The conditions noted are these: dose 0.1-50 nM, time 14.0 day. It counts as functional. A digest of the protocol: as §2

The nature of data set [8]: Inhibition of spheroid count in IPF patient derived human Airway basal cell incubated for 14 days by Bright-field microscopy analysis. It counts as functional, cell-based. In outline: as §2
Data set [9] relates to Airway basal cell. Put plainly: Inhibition of cell proliferation in IPF patient derived human Airway basal cell at 20 to 50 nM incubated for 14 days by MTT assay. It counts as functional, cell-based. As to conditions: dose 20-50 nM, time 14.0 day. In outline:
(§3)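 IPF patient airway basal cell 3D organoid cultures (10⁴ cells in Matrigel, 1:1 BEGM/DMEM) treated 14 days at 1–50 nM, medium changed weekly. Proliferation read by colorimetric MTT on day 14. Mean ± SEM of triplicates, n=3; repeated-measures ANOVA/Friedman test. Reported IC50 is the mean of the count-based and MTT-based IC50s.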
For orientation: Tetrazolium dyes change colour on reduction, which living cells bring about.

For data set [10], the target named is T4, Histone deacetylase 8 (Homo sapiens, UniProt Q9BY41).
T4 sequence (Q9BY41 whole entry): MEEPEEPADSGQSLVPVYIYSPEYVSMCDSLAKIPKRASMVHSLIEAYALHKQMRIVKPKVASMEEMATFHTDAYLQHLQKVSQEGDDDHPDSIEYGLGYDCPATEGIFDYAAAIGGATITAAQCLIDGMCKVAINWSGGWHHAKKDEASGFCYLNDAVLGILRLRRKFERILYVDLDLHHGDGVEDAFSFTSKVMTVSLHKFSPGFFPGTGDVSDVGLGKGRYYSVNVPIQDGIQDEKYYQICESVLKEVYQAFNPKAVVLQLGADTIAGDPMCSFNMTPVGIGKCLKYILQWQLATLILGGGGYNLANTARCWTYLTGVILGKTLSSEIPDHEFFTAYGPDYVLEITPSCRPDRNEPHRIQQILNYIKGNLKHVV
Put plainly: Inhibition of human recombinant HDAC8 using FLUOR DE LYS fluorometric substrate pre-incubated for 15 mins and followed by substrate addition and measured after 60 mins by microplate reader assay. In outline: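 Recombinant human HDAC8 at 0.45 U/reaction with 0.5% DMSO; DMSO-only enzyme served as control. Enzyme preincubated 15 min with compound, then Fluor de Lys substrate added (50 μM final) for 1 h at 30 °C. Quenched with 2 μM TSA in Developer II for a further 1 h at 30 °C. Fluorescence read at ex 370/em 450 nm. IC50 from nonlinear dose-response fit.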

A short description of data set [11]: Inhibition of cell proliferation in IPF patient derived human Airway basal cell incubated for 14 days by MTT assay. Type of data set: functional, cell-based. The conditions noted are these: 336 h. A digest of the protocol: as §3
The target of data set [12] is T1, Histone deacetylase 1. The experiment in a line: Inhibition of HDAC1 in human NB-4 cells assessed as increase in acetylation of histone H3 at 5 uM incubated for 30 hrs by western blot analysis. Type of data set: cell-based. In outline:
as §1

Data set [13] deals with T1, Histone deacetylase 1. Put plainly: Inhibition of HDAC1 in human U87 cells assessed as increase in acetylation of histone H3 at 5 uM incubated for 30 hrs by western blot analysis. Type of data set: cell-based. A digest of the protocol: as §1
Data set [14] relates to NIH3T3. Put plainly: Cytotoxicity in mouse NIH3T3 cells assessed as reduction in cell viability at 5 uM incubated for 24 hrs by neutral red uptake method based UV/visible spectrophotometer analysis. Type of data set: toxicity. As to conditions: nih3t3, 24 h. In outline:
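NIH3T3 fibroblasts grown in DMEM with 10% FCS, L-glutamine/pen-strep and non-essential amino acids at 37 °C, 5% CO2. Monolayers exposed 24 h to compound diluted from a DMSO stock into medium. Neutral Red medium then added for 3 h at 37 °C. Dye extracted with acetic acid/ethanol desorb solution and absorbance read at 540 nm. Student's t-test, p<0.05.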

The subject of data set [15] is NIH3T3. Put plainly: Cytotoxicity in mouse NIH3T3 cells assessed as reduction in cell viability at 1 uM incubated for 24 hrs by neutral red uptake method based UV/visible spectrophotometer analysis. It counts as toxicity. The conditions noted are these: nih3t3, 24 h. A digest of the protocol: (§4)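 NIH3T3 mouse fibroblasts grown in DMEM with 10% FCS, L-glutamine/pen-strep and non-essential amino acids (37 °C, 5% CO2). Exposed 24 h to compound diluted from a DMSO stock into medium. Viability measured by Neutral Red uptake: 3 h in NR medium, then acetic acid/ethanol desorb, absorbance at 540 nm. Student's t-test, p<0.05.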

For data set [16], the system named is NIH3T3. The experiment in a line: Cytotoxicity in mouse NIH3T3 cells assessed as reduction in cell viability at 20 uM incubated for 24 hrs by neutral red uptake method based UV/visible spectrophotometer analysis. Type of data set: toxicity. As to conditions: nih3t3, 24 h. In outline: as §4
Data set [17] has as its system NIH3T3. Put plainly: Cytotoxicity in mouse NIH3T3 cells assessed as reduction in cell viability at 7.5 uM incubated for 24 hrs by neutral red uptake method based UV/visible spectrophotometer analysis. Type of data set: toxicity. The conditions noted are these: nih3t3, 24 h. A digest of the protocol:
as §4

Data set [18] concerns NIH3T3. Put plainly: Cytotoxicity in mouse NIH3T3 cells assessed as reduction in cell viability at 2 uM incubated for 24 hrs by neutral red uptake method based UV/visible spectrophotometer analysis. It counts as toxicity. As to conditions: nih3t3, 24 h. In outline:
as §4

The structures appear in SMILES notation. Calls of active or inactive are those of the source. The rule behind the calls is not given here.

As a reminder, the IC50 is the point on the concentration scale where inhibition reaches its midpoint. On to `CC1(C)c2ccccc2N(Cc2ccc(C(=O)NO)s2)C1c1cccnc1` (racemic), for which the IC50 in data set [1] turned out to be 6.32 µM; in [2] it was 0.811 µM.
As for `CN1CCC2(CC1)c1ccccc1N(Cc1ccc(C(=O)NO)cc1)C2c1ccc(Cl)cc1` (racemic), the 50% inhibitory concentration (IC50) in data set [1] was 3.65 µM; in data set [2] it was 0.165 µM.
`CC1(C)c2ccccc2N(Cc2ccc(C(=O)NO)cc2)C1c1ccncc1` (racemic): the inhibition entry in data set [3], in [4], in data set [5], in data set [6] and in data set [9] was “Active” in each case. The inhibition result in [7] was “Dose-Dependent Effect”. In addition, the half-maximal inhibitory concentration (IC50) came out at 0.00435 µM in data set [8]; 10.8 µM in data set [1]; 4.64 µM in [10]; 0.00497 µM in [11]; 0.0611 µM in data set [2]. Further, the inhibition entry in [12] and in [13] was “inactive” in each case.
Turning to `CC1(C)c2ccccc2N(Cc2ccc(C(=O)NO)cc2)C1c1ccccc1` (racemic), the 50% inhibitory concentration (IC50) in [1] was determined as 18.7 µM; in data set [2], 0.166 µM.
As for `CC(C)(C)OC(=O)N1CCC2(CC1)c1ccccc1N(Cc1ccc(C(=O)NO)cc1)C2c1cccnc1` (racemic), the IC50 in data set [1] is 8.1 µM; in [2], 0.152 µM.
For `O=C(CCCCCCC(=O)Nc1ccccc1)NO` [VORINOSTAT], the Activity is given as 31% in [14]; 83% in data set [15]; 7% in [16]; 22% in [17]; 62% in data set [18].
As to `COc1ccc2c(c1)C(C)(C)C(c1cccnc1)N2Cc1ccc(C(=O)NO)cc1` (racemic), the IC50 in data set [1] was determined as 5.32 µM; in data set [2] it was 0.0672 µM.
Turning to `CN1CCC2(CC1)c1ccccc1N(Cc1ccc(C(=O)NO)cc1)C2c1ccc(F)cc1` (racemic), the inhibition result in data set [3] and in data set [5] was “Active” each time. Moreover, the IC50 in [1] amounted to 6.16 µM; in [2], 0.142 µM. The inhibition entry in [12] and in [13] was “inactive” each time.
On to `CN1CCC2(CC1)c1ccccc1N(Cc1ccc(C(=O)NO)cc1)C2c1ccccc1` (racemic), for which the inhibition entry in [3], in data set [4], in data set [5] and in data set [9] was “Active” each time. Also, in data set [7], the inhibition entry is “Dose-Dependent Effect”. The IC50 was found to be 0.00255 µM in [8], 4.29 µM in [1], 0.000154 µM in data set [11] and 0.0732 µM in [2]. The inhibition result in [12] and in [13] was “inactive” throughout.
As to `CN1CCC2(CC1)c1ccccc1N(Cc1ccc(C(=O)NO)cc1)C2c1cccnc1` (racemic), the concentration for half-maximal inhibition (IC50) in [1] amounted to 7.6 µM; in [2], 0.112 µM.
Take `CN1CCC2(CC1)c1ccccc1N(Cc1ccc(C(=O)NO)cc1)C2c1cccc(Cl)c1` (racemic): the IC50 was 8.1 µM in data set [1] and 0.111 µM in data set [2].
With `CC1(C)c2ccccc2N(Cc2ccc(OCCCC(=O)NO)cc2)C1c1cccnc1` (racemic), the IC50 in data set [1] was determined as 1.63 µM; in [2], 0.616 µM.
The matching figures for `CC1(C)c2ccccc2N(Cc2ccc(C(=O)NO)cc2)[C@H]1c1cccnc1`: 16.2 µM and 0.0906 µM.
`CC1(C)c2ccccc2N(Cc2ccc(C(=O)NO)cc2)[C@@H]1c1cccnc1`: the IC50 amounted to 3.38 µM in data set [1] and 0.0713 µM in [2].
